How the values were obtained:
[1] = system: Pancreas; assay: Drug level in pancreas extract of BALB/c nude mouse xenografted with human A375 cells assessed as radioactivity in protein fraction after 0.25 to 2 hrs; assay type: ADME, tissue-based, A-375; conditions: in vivo
Method in brief: (§1)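 Female Balb/c nude mice bore subcutaneous A375 flank tumors and received 18-20 MBq tracer iv. Plasma or tissue was sonicated in 10% TCA with unlabeled FPHCys and KF, then centrifuged at 6000g; the pellet was re-extracted twice. Protein-bound fraction is pellet versus supernatant radioactivity, sampled at 0.25, 1 and 2 h.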

[2] = system: Heart; assay: Biodistribution in heart of BALB/c nude mouse xenografted with human A375 cells at 0.8 to 1 MBq, iv after 30 mins by gamma-counter; assay type: ADME, organism-based, A-375; conditions: in vivo, 0.5 h
Method in brief: (§2)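 Female Balb/c nude mice with s.c. A375 flank tumors, studied 26 days after tumor induction. Tracer 0.8-1 MBq in 100 μL saline given i.v. Groups of n = 5 killed at 15, 30, 60 and 120 min. Organs weighed and counted in a γ-counter against dilutions of the injected dose. Values are % ID/g wet tissue, mean ± SD.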

[3] = system: Spleen; assay: Biodistribution in spleen of BALB/c nude mouse xenografted with human A375 cells at 0.8 to 1 MBq, iv after 60 mins by gamma-counter; assay type: ADME, organism-based, A-375; conditions: in vivo, 1 h; method in brief: as §2
[4] = Biodistribution in tumor of BALB/c nude mouse xenografted with human A375 cells at 0.8 to 1 MBq, iv after 120 mins by gamma-counter; assay type: ADME, organism-based, Neoplasm, A-375; conditions: in vivo, 2 h; method in brief: as §2
[5] = system: Kidney; assay: Biodistribution in kidney of BALB/c nude mouse xenografted with human A375 cells at 0.8 to 1 MBq, iv after 120 mins by gamma-counter; assay type: ADME, organism-based, A-375; conditions: in vivo, 2 h; method in brief: as §2
[6] = system: Brain; assay: Biodistribution in brain of BALB/c nude mouse xenografted with human A375 cells at 0.8 to 1 MBq, iv after 15 mins by gamma-counter; assay type: ADME, organism-based, A-375; conditions: in vivo, 0.25 h; method in brief: as §2
[7] = system: Spleen; assay: Biodistribution in spleen of BALB/c nude mouse xenografted with human A375 cells at 0.8 to 1 MBq, iv after 30 mins by gamma-counter; assay type: ADME, organism-based, A-375; conditions: in vivo, 0.5 h; method in brief: as §2
[8] = system: Brain; assay: Metabolic stability in brain of BALB/c nude mouse xenografted with human A375 cells assessed as radioactivity after 0.25 to 1 hrs by HPLC analysis; assay type: ADME, tissue-based, A-375; conditions: in vivo
Method in brief: (§3)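 A375-tumored Balb/c nude mice received 18-20 MBq tracer iv. Plasma and urine were spiked with unlabeled FPHCys and KF and injected directly; tissues were sonicated in saline with carrier and centrifuged at 6000g. Radio-HPLC on C18 with methanol/phosphate buffer pH 6 gave intact fraction as authentic peak over total activity, at 0.25, 1 and 2 h.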

[9] = system: Brain; assay: Biodistribution in brain of BALB/c nude mouse xenografted with human A375 cells at 0.8 to 1 MBq, iv after 60 mins by gamma-counter; assay type: ADME, organism-based, A-375; conditions: in vivo, 1 h; method in brief: as §2
[10] = system: Bone; assay: Biodistribution in bone of BALB/c nude mouse xenografted with human A375 cells at 0.8 to 1 MBq, iv after 30 mins by gamma-counter; assay type: ADME, organism-based, Bone element, A-375; conditions: in vivo, 0.5 h; method in brief: as §2
[11] = system: Spleen; assay: Biodistribution in spleen of BALB/c nude mouse xenografted with human A375 cells at 0.8 to 1 MBq, iv after 15 mins by gamma-counter; assay type: ADME, organism-based, A-375; conditions: in vivo, 0.25 h; method in brief: as §2
[12] = system: Bone; assay: Biodistribution in bone of BALB/c nude mouse xenografted with human A375 cells at 0.8 to 1 MBq, iv after 60 mins by gamma-counter; assay type: ADME, organism-based, Bone element, A-375; conditions: in vivo, 1 h; method in brief: as §2
[13] = system: Heart; assay: Biodistribution in heart of BALB/c nude mouse xenografted with human A375 cells at 0.8 to 1 MBq, iv after 15 mins by gamma-counter; assay type: ADME, organism-based, A-375; conditions: in vivo, 0.25 h; method in brief: as §2
[14] = system: HT-29; assay: Drug uptake in human HT-29 cells in presence of amino acid transport system A inhibitor MeAIB; assay type: ADME, cell-based
Method in brief: (§4)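 Cells were prepared as for the uptake assay and preincubated at 37 °C with inhibitor at 12.5 mmol/L in PBS; controls received PBS. 0.37 MBq [18F]tracer was added and incubated 30 min at 37 °C. Cells were washed cold, lysed and γ-counted. Uptake is given as % of the control group, n = 3.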

[15] = system: Muscle tissue; assay: Biodistribution in muscle of BALB/c nude mouse xenografted with human A375 cells at 0.8 to 1 MBq, iv after 120 mins by gamma-counter; assay type: ADME, organism-based, A-375; conditions: in vivo, 2 h; method in brief: as §2
[16] = system: Plasma; assay: Drug level in plasma of BALB/c nude mouse xenografted with human A375 cells assessed as radioactivity in protein fractions after 0.25 to 2 hrs; assay type: ADME, cell-free, A-375; conditions: in vivo; method in brief: as §1
[17] = system: Lung; assay: Biodistribution in lungs of BALB/c nude mouse xenografted with human A375 cells at 0.8 to 1 MBq, iv after 60 mins by gamma-counter; assay type: ADME, organism-based, A-375; conditions: in vivo, 1 h; method in brief: as §2
[18] = system: Pancreas; assay: Metabolic stability in pancreas of BALB/c nude mouse xenografted with human A375 cells assessed as radioactivity after 1 hrs by HPLC analysis; assay type: ADME, tissue-based, A-375; conditions: in vivo; method in brief: as §3
[19] = system: Heart; assay: Biodistribution in heart of BALB/c nude mouse xenografted with human A375 cells at 0.8 to 1 MBq, iv after 60 mins by gamma-counter; assay type: ADME, organism-based, A-375; conditions: in vivo, 1 h; method in brief: as §2
[20] = system: A-375; assay: Cellular uptake in human A375 cells assessed as accumulation per 10^5 cells after 60 mins by gamma-counter; assay type: ADME, cell-based; conditions: a-375, 1 h
Method in brief: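 Cells seeded at 2.5 × 10^5 per well in RPMI-1640 with 10% FBS and 2 mM L-glutamine, attached overnight, then washed with warm PBS. Incubated at 37 °C with 0.37 MBq [18F]tracer in PBS for 2–240 min. Cells washed with ice-cold PBS, lysed in 0.2 N NaOH and counted by γ-counter. Read as % applied dose per 10^5 cells, decay-corrected, n = 3.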

[21] = system: Pancreas; assay: Biodistribution in pancreas of BALB/c nude mouse xenografted with human A375 cells at 0.8 to 1 MBq, iv after 30 mins by gamma-counter; assay type: ADME, organism-based, A-375; conditions: in vivo, 0.5 h; method in brief: as §2
[22] = system: Spleen; assay: Biodistribution in spleen of BALB/c nude mouse xenografted with human A375 cells at 0.8 to 1 MBq, iv after 120 mins by gamma-counter; assay type: ADME, organism-based, A-375; conditions: in vivo, 2 h; method in brief: as §2
[23] = system: Muscle tissue; assay: Biodistribution in muscle of BALB/c nude mouse xenografted with human A375 cells at 0.8 to 1 MBq, iv after 30 mins by gamma-counter; assay type: ADME, organism-based, A-375; conditions: in vivo, 0.5 h; method in brief: as §2
[24] = Biodistribution in tumor of BALB/c nude mouse xenografted with human A375 cells at 0.8 to 1 MBq, iv after 60 mins by gamma-counter; assay type: ADME, organism-based, Neoplasm, A-375; conditions: in vivo, 1 h; method in brief: as §2
[25] = system: Kidney; assay: Biodistribution in kidney of BALB/c nude mouse xenografted with human A375 cells at 0.8 to 1 MBq, iv after 15 mins by gamma-counter; assay type: ADME, organism-based, A-375; conditions: in vivo, 0.25 h; method in brief: as §2
[26] = system: Blood; assay: Biodistribution in blood of BALB/c nude mouse xenografted with human A375 cells at 0.8 to 1 MBq, iv after 120 mins by gamma-counter; assay type: ADME, organism-based, A-375; conditions: in vivo, 2 h; method in brief: as §2
[27] = system: A-375; assay: Cellular uptake in human A375 cells after 15 mins by gamma-counter; assay type: ADME, cell-based; conditions: a-375, 0.25 h
Method in brief: (§5)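 A375 cells grown in RPMI-1640 with 10% FBS and 2 mM L-glutamine; 2.5×10^5 seeded per well overnight, counts done in triplicate. After a warm PBS wash, cells got 0.37 MBq tracer in 500 μL PBS at 37 °C. Stopped with ice-cold PBS wash, lysed in 0.2 N NaOH, counted in a γ-counter. Decay-corrected % applied dose per 10^5 cells, mean ± SD, n = 3.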

[28] = system: A-375; assay: Cellular uptake in human A375 cells after 15 to 60 mins by gamma-counter; assay type: ADME, cell-based; method in brief: as §5
[29] = system: HT-29; assay: Drug uptake in human HT-29 cells in presence of amino acid transport system L inhibitor BCH; assay type: ADME, cell-based; method in brief: as §4

Row | Compound | Drug uptake [1] | Drug uptake [2] | Drug uptake [3] | Drug uptake [4] | Drug uptake [5] | Drug uptake [6] | Drug uptake [7] | Stability [8] | Drug uptake [9] | Drug uptake [10] | Drug uptake [11] | Drug uptake [12] | Drug uptake [13] | Drug uptake [14] | Drug uptake [15] | Drug uptake [16] | Drug uptake [17] | Drug uptake [19] | Drug uptake [21] | Drug uptake [22] | further results
1 | Cl.N[C@@H](CCSCCC[18F])C(=O)O | 1% | 4.2 % ID/g | 2.11 % ID/g | 4.4 % ID/g | 3.92 % ID/g | 3.13 % ID/g | 4.18 % ID/g | 85% | 1.3 % ID/g | 3.5 % ID/g | 5.05 % ID/g | 2.31 % ID/g | 5.08 % ID/g | Active | 1.52 % ID/g | 1% | 2.62 % ID/g | 2.32 % ID/g | 12.3 % ID/g | 1.39 % ID/g | Stability [18]: 30%; Drug uptake [20]: 9%; Drug uptake [23]: 4.2 % ID/g; Drug uptake [24]: 5.64 % ID/g; Drug uptake [25]: 15.4 % ID/g; Drug uptake [26]: 1.38 % ID/g
2 | Cl.N[C@H](CCSCCC[18F])C(=O)O | 1% | 3.05 % ID/g | 0.95 % ID/g | 1.68 % ID/g | 1.04 % ID/g | 1.53 % ID/g | 2.83 % ID/g | 85% | 0.75 % ID/g | 2.29 % ID/g | 4.24 % ID/g | 1.63 % ID/g | 3.92 % ID/g | Active | 0.63 % ID/g | 1% | 1.55 % ID/g | 1.16 % ID/g | 19.6 % ID/g | 0.31 % ID/g | Drug uptake [27]: Active; Drug uptake [28]: Active; Drug uptake [23]: 1.97 % ID/g; Drug uptake [24]: 3.91 % ID/g; Drug uptake [25]: 12.2 % ID/g; Drug uptake [29]: Not Active; Drug uptake [26]: 0.89 % ID/g

Reference: ChEMBL document CHEMBL1687936, “Radiosynthesis and biological evaluation of L- and D-S-(3-[18F]fluoropropyl)homocysteine for tumor imaging using positron emission tomography” (J Med Chem, 2011)
